Experimental data reported in ChEMBL document CHEMBL1121968, “Phospholipid-nucleoside conjugates. 3. Syntheses and preliminary biological evaluation of 1-beta-D-arabinofuranosylcytosine 5'-monophosphate-L-1,2-dipalmitin and selected 1-beta-D-arabinofuranosylcytosine 5-diphosphate-L-1,2-diacylglycerols” (1982).

How the values were obtained:
[1] = tested on: Mus musculus; experiment: Change in weight of mouse on day 8 was measured in L1210 lymphoid leukemia inoculated mice after ip administration at dose of 50 mg/kg/day X5; format: functional; details: route intraperitoneal
Method in brief: (§1)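 C3D2F1/J mice, groups of six, average weight 25 g, were inoculated ip with 1×10^6 L1210 lymphoid leukemia cells following NCI protocol. Dosing was ip, daily, starting 24 h after tumor implantation and continuing through day 5. Body-weight change in g/mouse was recorded on day 8. Pooled controls were 24 mice.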

[2] = tested on: Mus musculus; experiment: Median survival time expressed as (T/C) was measured at dose of 50 mg/kg/day *5; 14.0/8.0
[3] = In vitro antiproliferative activity was measured in mouse L1210 lymphoid leukemia cell line; details: read-out: ED50 (the source's name)
[4] = species: Mus musculus; experiment: Number of mice survived after 30 days; format: functional
Method in brief: (§2)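 C3D2F1/J mice (groups of six, av wt 25 g) were inoculated ip with 1×10^6 L1210 lymphoid leukemia cells. Dosing started 24 h after implantation and continued daily through day 5. Read-outs were median survival time of treated versus controls (T/C, 24 controls), %ILS = (T/C − 1)×100, 30-day survivors, and weight change on day 8.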

[5] = tested on: Mus musculus; experiment: Percent increase in life span calculated as (T/C-1)X100 at a dose of 25 mg/kg/day X5; format: functional; method in brief: as §2
[6] = tested on: Mus musculus; experiment: Percent increase in life span calculated as (T/C-1)X100 at a dose of 40 mg/kg/day X5; format: functional; method in brief: as §2
[7] = tested on: MPC-11; experiment: In vitro lethal dose was measured in mouse myeloma MPC-11 cell line; format: functional; details: read-out: LD50 (the source's name)
[8] = tested on: Mus musculus; experiment: Median survival time expressed as (T/C) was measured at dose of 40 mg/kg/day X5; 24.5/8.5; format: functional; method in brief: as §2
[9] = tested on: Mus musculus; experiment: Median survival time expressed as (T/C) was measured at dose of 25 mg/kg/day X5; 20.0/7.0
[10] = tested on: Mus musculus; experiment: Change in weight of mouse on day 8 was measured in L1210 lymphoid leukemia inoculated mice after ip administration at dose of 40 mg/kg/day X5; format: functional; details: route intraperitoneal; method in brief: as §1
[11] = tested on: Mus musculus; experiment: Change in weight of mouse on day 8 was measured in L1210 lymphoid leukemia inoculated mice after ip administration at dose of 25 mg/kg/day X5; format: functional; details: route intraperitoneal; method in brief: as §1
[12] = tested on: MPC-11; experiment: In vitro antiproliferative activity was measured in mouse myeloma MPC-11 cell line; format: functional; details: read-out: ED50 (the source's name)
[13] = tested on: Mus musculus; experiment: Median survival time expressed as (T/C) was measured at dose of 20 mg/kg/day X5; format: functional; method in brief: as §2
[14] = tested on: Mus musculus; experiment: Percent increase in life span calculated as (T/C-1)X100 at a dose of 20 mg/kg/day X5; format: functional; method in brief: as §2
[15] = tested on: Mus musculus; experiment: Percent increase in life span calculated as (T/C-1)X100 at a dose of 10 mg/kg/day *5; format: functional; method in brief: as §2
[16] = tested on: Mus musculus; experiment: Median survival time expressed as (T/C) was measured at dose of 40 mg/kg/day X5; format: functional; method in brief: as §2
[17] = tested on: Mus musculus; experiment: Change in weight of mouse on day 8 was measured in L1210 lymphoid leukemia inoculated mice after ip administration at dose of 10 mg/kg/day *5; format: functional; details: route intraperitoneal; method in brief: as §1
[18] = tested on: Mus musculus; experiment: Median survival time expressed as (T/C) was measured at dose of 10 mg/kg/day *5; format: functional; method in brief: as §2
[19] = tested on: Mus musculus; experiment: Change in weight of mouse on day 8 was measured in L1210 lymphoid leukemia inoculated mice after ip administration at dose of 20 mg/kg/day X5; format: functional; details: route intraperitoneal; method in brief: as §1
[20] = tested on: Mus musculus; experiment: Median survival time expressed as (T/C) was measured at dose of 40 mg/kg/day X5; 20.0/7.5; format: functional; method in brief: as §2
[21] = tested on: Mus musculus; experiment: Median survival time expressed as (T/C) was measured at dose of 20 mg/kg/day X5; 18.0/7.5; format: functional; method in brief: as §2
[22] = tested on: Mus musculus; experiment: Median survival time expressed as (T/C) was measured at dose of 10 mg/kg/day *5; 15.0/7.5; format: functional; method in brief: as §2
[23] = tested on: Mus musculus; experiment: Median survival time expressed as (T/C) was measured at dose of 60 mg/kg/day x5; 8.5/8.0; format: functional; method in brief: as §2
[24] = tested on: Mus musculus; experiment: Change in weight of mouse on day 8 was measured in L1210 lymphoid leukemia inoculated mice after ip administration at dose of 60 mg/kg/day X5; format: functional; details: route intraperitoneal; method in brief: as §1
[25] = tested on: Mus musculus; experiment: Percent increase in life span calculated as (T/C-1)X100 at a dose of 60 mg/kg/day X5; format: functional; method in brief: as §2
[26] = tested on: Mus musculus; experiment: Median survival time expressed as (T/C) was measured at dose of 40 mg/kg/day X5; 19.0/7.5; format: functional; method in brief: as §2
[27] = tested on: Mus musculus; experiment: Median survival time expressed as (T/C) was measured at dose of 10 mg/kg/day *5; 14.0/7.5; format: functional; method in brief: as §2

Row | Compound | EC50 [3] [µM] | Survivors [4] | ILS at 40 mg/kg/day [6] [%] | CC50 [7] [µM] | Weight change [10] [g mouse-1] | EC50 [12] [µM] | ILS at 20 mg/kg/day [14] [%] | ILS at 10 mg/kg/day [15] [%] | Weight change [17] [g mouse-1] | Weight change [19] [g mouse-1] | T/C [21] [days] | also measured
1 | CCCCCCCCCCCCCCCC(=O)OC[C@H](COP(=O)(O)OC[C@H]1O[C@@H](n2ccc(N)nc2=O)[C@@H](O)[C@@H]1O)OC(=O)CCCCCCCCCCCCCCC | 13.4 | 0 |  |  |  |  |  |  |  |  |  | Weight change [1]: 1.7 g mouse-1; T/C [2]: 14 days
2 | CCCCCCCCCCCCCCCC(=O)OC[C@H](COP(=O)(O)OP(=O)(O)OC[C@H]1O[C@@H](n2ccc(N)nc2=O)[C@@H](O)[C@@H]1O)OC(=O)CCCCCCCCCCCCCCC | 9.6 | 1 | 188 | 68.5 | -1.8 | 65 |  |  |  |  |  | ILS at 25 mg/kg/day [5]: 186%; T/C [8]: 24.5 days; T/C [9]: 20 days; Weight change [11]: 1.57 g mouse-1
3 | Nc1ccn([C@@H]2O[C@H](CO)[C@@H](O)[C@@H]2O)c(=O)n1 [CYTARABINE] | 0.1 | 0 | 65 | 1.91 | 0.6 | 0.99 | 65 | 53 | 0.8 | 0.5 |  | T/C [13]: 14 days; T/C [16]: 14 days; T/C [18]: 13 days
4 | CCCCCCCCCCCCCCCCCC(=O)OC[C@H](COP(=O)(O)OP(=O)(O)OC[C@H]1O[C@@H](n2ccc(N)nc2=O)[C@@H](O)[C@@H]1O)OC(=O)CCCCCCCCCCCCCCCCC | 20 | 0 | 167 | 164 | -0.4 | 195 | 140 | 100 | 1.2 | 1.1 | 18 | T/C [20]: 20 days; T/C [22]: 15 days
5 | CCCCCCCCCCCCCC(=O)OC[C@H](COP(=O)(O)OP(=O)(O)OC[C@H]1O[C@@H](n2ccc(N)nc2=O)[C@@H](O)[C@@H]1O)OC(=O)CCCCCCCCCCCCC | 16 | 0 | 153 | 15.2 | 0.1 | 15 | 140 | 87 | 1.8 | 1.15 | 18 | T/C [23]: 8.5 days; Weight change [24]: -4.6 g mouse-1; ILS at 60 mg/kg/day [25]: 6%; T/C [26]: 19 days; T/C [27]: 14 days
